Experimental data: ChEMBL document CHEMBL1140710, “Structure-activity relationships of cyclic lactam analogues of alpha-melanocyte-stimulating hormone (alpha-MSH) targeting the human melanocortin-3 receptor” (J Med Chem, 2008)

Legend:
[1] = target: T1, Melanocortin receptor 3 (Homo sapiens, UniProt P41968); experiment: biochemical; format: cell-based, HEK293
[2] = target: T2, Melanocortin receptor 5 (Homo sapiens, UniProt P33032); experiment: Agonist activity at human MC5 receptor expressed in HEK293 cells assessed as intracellular cAMP accumulation; format: functional, cell-based
T2 sequence (P33032 whole entry): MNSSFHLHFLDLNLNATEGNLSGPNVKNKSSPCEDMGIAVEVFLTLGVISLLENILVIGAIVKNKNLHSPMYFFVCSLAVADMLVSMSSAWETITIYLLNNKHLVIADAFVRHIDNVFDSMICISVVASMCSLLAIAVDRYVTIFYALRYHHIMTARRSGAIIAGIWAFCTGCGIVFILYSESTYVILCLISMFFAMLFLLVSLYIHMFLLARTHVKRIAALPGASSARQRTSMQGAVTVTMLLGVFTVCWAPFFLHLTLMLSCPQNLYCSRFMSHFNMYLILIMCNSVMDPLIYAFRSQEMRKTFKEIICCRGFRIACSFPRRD
How it was run: (§1)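 HEK293 cells stably transfected with the receptor, seeded 48 h ahead at 50000 cells/well. Preincubated 1 min at 37 °C in Earle's balanced salt solution with 0.5 mM IBMX, then exposed to peptide for 3 min at 37 °C. cAMP measured by [3H]cAMP/PKA competition against a standard curve.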

[3] = target: T3, Melanocyte-stimulating hormone receptor (Homo sapiens, UniProt Q01726); experiment: Displacement of [125I][Nle4,D-Phe7]alpha-MSH from human MC1 receptor expressed in HEK293 cells; format: cell-based
How it was run: (§2)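 Whole stably transfected HEK293 cells seeded 48 h before assay at 50000 cells/well. Binding buffer: MEM, 25 mM HEPES pH 7.4, 0.2% BSA, 1 mM 1,10-phenanthroline, leupeptin, bacitracin. Cells washed, lysed with NaOH/Triton X-100, gamma-counted. IC50 is mean of two triplicate experiments.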
Target sequence in this assay (Q01726 whole entry): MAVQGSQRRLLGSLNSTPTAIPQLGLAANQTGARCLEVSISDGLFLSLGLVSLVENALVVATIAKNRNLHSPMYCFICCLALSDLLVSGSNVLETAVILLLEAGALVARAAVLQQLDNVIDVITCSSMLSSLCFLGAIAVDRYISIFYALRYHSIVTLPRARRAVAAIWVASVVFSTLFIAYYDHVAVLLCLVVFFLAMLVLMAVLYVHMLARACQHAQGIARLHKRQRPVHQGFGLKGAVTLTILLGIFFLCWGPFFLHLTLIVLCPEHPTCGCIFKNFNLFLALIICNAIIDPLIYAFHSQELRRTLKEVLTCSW

[4] = target: T2, Melanocortin receptor 5; experiment: Displacement of [125I][Nle4,D-Phe7]alpha-MSH from human MC5 receptor expressed in HEK293 cells; format: cell-based
How it was run: as §2

[5] = target: T4, Melanocortin receptor 4 (Homo sapiens, UniProt P32245); experiment: biochemical; format: cell-based, HEK293
T4 sequence (P32245 whole entry): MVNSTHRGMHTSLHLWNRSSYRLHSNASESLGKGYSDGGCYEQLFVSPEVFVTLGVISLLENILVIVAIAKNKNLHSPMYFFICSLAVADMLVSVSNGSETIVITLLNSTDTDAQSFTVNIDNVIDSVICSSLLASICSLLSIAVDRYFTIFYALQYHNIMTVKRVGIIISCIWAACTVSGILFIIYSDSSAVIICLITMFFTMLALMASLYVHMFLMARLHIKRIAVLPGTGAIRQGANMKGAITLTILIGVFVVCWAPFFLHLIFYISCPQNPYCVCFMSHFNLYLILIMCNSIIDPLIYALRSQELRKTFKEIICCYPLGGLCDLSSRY

[6] = target: T4, Melanocortin receptor 4; experiment: Agonist activity at human MC4 receptor expressed in HEK293 cells assessed as intracellular cAMP accumulation at 10 uM relative to MT2; format: functional, cell-based
How it was run: (§3)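 Stably transfected HEK293 cells seeded 48 h before assay at 50000 cells/well. Cells preincubated 1 min at 37 °C in Earle's balanced salt solution with 0.5 mM IBMX, then exposed to 10 μM peptide for 3 min at 37 °C. Cells boiled 7 min, cAMP measured by [3H]cAMP/PKA competition with a standard curve. Result expressed as percent of cAMP produced by 10 μM MT-II.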

[7] = target: T1, Melanocortin receptor 3; experiment: Agonist activity at human MC3 receptor expressed in HEK293 cells assessed as intracellular cAMP accumulation at 10 uM relative to MT2; format: functional, cell-based
How it was run: as §3

[8] = target: T1, Melanocortin receptor 3; experiment: Agonist activity at human MC3 receptor expressed in HEK293 cells assessed as intracellular cAMP accumulation; format: functional, cell-based
How it was run: (§4)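 Stably transfected HEK293 cells seeded 48 h before assay at 50000 cells/well. Cells preincubated 1 min at 37 °C in Earle's balanced salt solution with 0.5 mM IBMX, then exposed to varying peptide concentrations for 3 min at 37 °C. Cells boiled 7 min, cAMP quantified by [3H]cAMP/PKA competition against a standard curve.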

[9] = target: T3, Melanocyte-stimulating hormone receptor; experiment: Agonist activity at human MC1 receptor expressed in HEK293 cells assessed as intracellular cAMP accumulation at 10 uM relative to MT2; format: functional, cell-based
How it was run: as §3
Target sequence in this assay (Q01726 whole entry, looked up): as the sequence (Q01726 whole entry) above

[10] = target: T2, Melanocortin receptor 5; experiment: Agonist activity at human MC5 receptor expressed in HEK293 cells assessed as intracellular cAMP accumulation at 10 uM; format: functional, cell-based
How it was run: as §3

[11] = target: T4, Melanocortin receptor 4; experiment: Agonist activity at human MC4 receptor expressed in HEK293 cells assessed as intracellular cAMP accumulation at 10 uM; format: functional, cell-based
How it was run: as §3

[12] = target: T2, Melanocortin receptor 5; experiment: Agonist activity at human MC5 receptor expressed in HEK293 cells assessed as intracellular cAMP accumulation at 10 uM relative to MT2; format: functional, cell-based
How it was run: as §3

[13] = target: T3, Melanocyte-stimulating hormone receptor; experiment: Agonist activity at human MC1 receptor expressed in HEK293 cells assessed as intracellular cAMP accumulation; format: functional, cell-based
How it was run: as §4
Target sequence in this assay (Q01726 whole entry): as above

[14] = target: T4, Melanocortin receptor 4; experiment: Agonist activity at human MC4 receptor expressed in HEK293 cells assessed as intracellular cAMP accumulation; format: functional, cell-based
How it was run: as §1

[15] = target: T1, Melanocortin receptor 3; experiment: Antagonist activity at human MC3 receptor expressed in HEK293 cells assessed as inhibition of MT2 induced intracellular cAMP accumulation; format: functional, cell-based; conditions: read-out: pA2 (converted)
[16] = target: T2, Melanocortin receptor 5; experiment: Antagonist activity at human MC5 receptor expressed in HEK293 cells assessed as inhibition of MT2 induced intracellular cAMP accumulation; format: functional, cell-based; conditions: read-out: pA2 (converted)
[17] = target: T3, Melanocyte-stimulating hormone receptor; experiment: Agonist activity at human MC1 receptor expressed in HEK293 cells assessed as intracellular cAMP accumulation at 10 uM; format: functional, cell-based
How it was run: as §3
Target sequence in this assay (Q01726 whole entry, looked up): as the sequence (Q01726 whole entry) above

[18] = target: T1, Melanocortin receptor 3; experiment: Agonist activity at human MC3 receptor expressed in HEK293 cells assessed as intracellular cAMP accumulation at 10 uM; format: functional, cell-based
How it was run: as §3

T1 sequence (P41968 whole entry): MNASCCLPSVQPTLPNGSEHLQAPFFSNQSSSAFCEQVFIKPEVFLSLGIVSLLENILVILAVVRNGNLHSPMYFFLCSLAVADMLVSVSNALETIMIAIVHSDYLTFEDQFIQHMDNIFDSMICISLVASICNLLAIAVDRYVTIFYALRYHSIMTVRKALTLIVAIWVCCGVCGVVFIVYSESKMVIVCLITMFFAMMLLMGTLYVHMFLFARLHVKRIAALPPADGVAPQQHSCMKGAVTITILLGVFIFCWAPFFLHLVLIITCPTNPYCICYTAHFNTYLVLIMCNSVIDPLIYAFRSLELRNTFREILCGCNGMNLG

SMILES | IC50 [1] | EC50 [2] | IC50 [3] | IC50 [4] | IC50 [5] | Activity [6] | Activity [7] | EC50 [8] | Activity [9] | Activity [10] | Activity [11] | Activity [12] | EC50 [13] | EC50 [14] | Kb [15] | Kb [16] | Activity [17] | Activity [18]
CCCC[C@@H]1NC(=O)CCC(=O)NCCCC[C@@H](C(N)=O)NC(=O)[C@H](Cc2c[nH]c3ccccc23)NC(=O)[C@H](CCCN=C(N)N)NC(=O)[C@@H](Cc2ccccc2)NC1=O | 84 nM | > 1000 nM | > 10 µM | 520 nM | 930 nM | – | – | – | – | – | – | – | – | – | – | – | – | –
N=C(N)NCCC[C@@H]1NC(=O)[C@@H](Cc2ccccc2)NC(=O)c2nccnc2C(=O)NCCCC[C@@H](C(N)=O)NC(=O)[C@H](Cc2c[nH]c3ccccc23)NC1=O | 1100 nM | – | 0.412 µM | > 10000 nM | > 10000 nM | 0% | 70% | 27 nM | 60% | 0% | 0% | 0% | > 10 µM | – | – | – | – | –
NC(=O)[C@@H]1CCCCNC(=O)CCCC(=O)N2CCC[C@H]2C(=O)N[C@H](Cc2ccccc2)C(=O)N[C@@H](CCCN=C(N)N)C(=O)N[C@@H](Cc2c[nH]c3ccccc23)C(=O)N1 | 385 nM | 570 nM | > 10 µM | 870 nM | > 1000 nM | – | – | 29 nM | – | – | – | – | – | > 2000 nM | – | – | – | –
CCCC[C@@H]1NC(=O)CCC(=O)NCCCC[C@@H](C(N)=O)NC(=O)[C@H](Cc2c[nH]c3ccccc23)NC(=O)[C@H](CCCN=C(N)N)NC(=O)[C@@H](Cc2ccc3ccccc3c2)NC1=O | 12 nM | – | 2 µM | 17 nM | 300 nM | – | – | – | – | – | – | – | > 1 µM | – | 5.01 nM | 2 nM | – | –
N=C(N)NCCC[C@@H]1NC(=O)[C@@H](Cc2ccc3ccccc3c2)NC(=O)[C@@H]2CCCN2C(=O)/C=C\C(=O)NCCCC[C@@H](C(N)=O)NC(=O)[C@H](Cc2c[nH]c3ccccc23)NC1=O | 20 nM | – | > 10 µM | 120 nM | 520 nM | 0% | 0% | – | 0% | 0% | 0% | 0% | – | – | – | – | 0% | 0%
NC(=O)[C@@H]1CCCCNC(=O)CCCC(=O)N2CCC[C@H]2C(=O)N[C@H](Cc2ccc3ccccc3c2)C(=O)N[C@@H](CCCN=C(N)N)C(=O)N[C@@H](Cc2c[nH]c3ccccc23)C(=O)N1 | 11 nM | 23 nM | > 10 µM | 27 nM | 330 nM | – | – | – | – | – | – | – | – | – | 0.158 nM | – | – | –
N=C(N)NCCC[C@@H]1NC(=O)[C@@H](Cc2ccc3ccccc3c2)NC(=O)c2nccnc2C(=O)NCCCC[C@@H](C(N)=O)NC(=O)[C@H](Cc2c[nH]c3ccccc23)NC1=O | – | – | – | – | – | 0% | 0% | – | 55% | 0% | 0% | 0% | – | – | – | – | – | 0%
